# NadD block – blocks S. aureus nicotinate mononucleotide adenylyltransferase; purified NadD enzyme, colorimetric absorbance read-out; inhibition, % at 20 µM; 360,000 tested, 0.78% active; in the data active = inhibition above about 26%
# rCAG binder – binds r(CAG) RNA repeats; r(CAG) RNA repeat, TO-PRO-1 dye displacement fluorescence; inhibition, % at 3 µM; 370,000 tested, 1.3% active; AID 651821;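 active = inhibition above the plate cutoff, the mean of all test compounds on that plate plus 3 SD, cut at about 35% in these data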;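 also: 0% = DMSO alone and 100% = 100 µM mitoxantrone as full dye displacement; higher means more dye released from RNA so lower well fluorescence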
# ABHD5-PLIN5 inh – inhibitors of human ABHD5-perilipin-5 interaction; Q00G26+Q8WTS1; Split G. princeps luciferase complementation, luminescence, 4 h; inhibition, % at 4 µM; 360,000 tested, 0.78% active;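 active = inhibition above the mean inhibition across every tested compound plus 3 SD, cut at about 22% in these data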;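 also: 0% = DMSO only wells and the 100% control is not disclosed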
# Target sequence (Q00G26 whole entry, looked up): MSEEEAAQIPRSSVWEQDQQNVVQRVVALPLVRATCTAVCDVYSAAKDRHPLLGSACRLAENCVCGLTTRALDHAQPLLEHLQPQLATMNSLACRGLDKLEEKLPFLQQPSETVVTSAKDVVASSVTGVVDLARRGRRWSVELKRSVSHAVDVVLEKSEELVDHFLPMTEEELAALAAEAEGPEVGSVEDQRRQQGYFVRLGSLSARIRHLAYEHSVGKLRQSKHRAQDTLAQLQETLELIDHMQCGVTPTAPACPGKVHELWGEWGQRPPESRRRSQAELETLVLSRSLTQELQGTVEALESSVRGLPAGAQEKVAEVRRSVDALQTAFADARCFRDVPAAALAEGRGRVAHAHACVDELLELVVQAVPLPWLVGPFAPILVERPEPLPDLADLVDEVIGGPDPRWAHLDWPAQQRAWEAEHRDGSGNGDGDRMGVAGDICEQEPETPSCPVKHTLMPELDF
# Target sequence (Q8WTS1 whole entry, looked up): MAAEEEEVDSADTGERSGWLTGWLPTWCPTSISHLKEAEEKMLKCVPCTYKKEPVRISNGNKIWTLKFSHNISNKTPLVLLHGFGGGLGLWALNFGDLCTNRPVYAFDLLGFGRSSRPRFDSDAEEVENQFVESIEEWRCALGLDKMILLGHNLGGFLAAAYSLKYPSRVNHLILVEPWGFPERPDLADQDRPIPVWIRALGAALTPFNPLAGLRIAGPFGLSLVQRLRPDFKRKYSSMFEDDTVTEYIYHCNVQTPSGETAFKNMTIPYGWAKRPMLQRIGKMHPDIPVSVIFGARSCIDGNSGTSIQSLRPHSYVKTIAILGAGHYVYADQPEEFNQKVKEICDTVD
# core dimer inh – HCV core protein dimerization inhibition | TR-FRET GST/Flag-core106 dimerization, 1536-well | inhibition, % at 5 µM | 300,000 tested, 0.33% active;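 active = inhibition above the mean of all tested compounds plus 3 SD, set per screening campaign, cut at about 45% in these data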
#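 Material: GST/Flag-tagged HCV core106 proteins. Incubation: 4 h, 22.5 °C incubation. Read-out basis: inhibition (%) from 671 over 617 nm ratio. Measured by: TR-FRET, excitation 340 nm, emission 617 and 671 nm.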
# Active calls of the source: *; · = no result given. Compounds with a hit are over-represented: about 2.6% of the library has one in this group of screens.
SMILES,NadD block,rCAG binder,ABHD5-PLIN5 inh,core dimer inh
COCCOC(=O)c1[nH]c2c(c1C)C(=O)CC(c1ccco1)C2 (centres undefined),3,25,15,42
COc1ccc(CSc2nnc(SCC(=O)Nc3ccc(S(N)(=O)=O)cc3)s2)cc1,·,14,·,·
CCOC(=O)c1c(NC(C)=O)sc2c1CCC(C=NCCCN(CC)CC)=C2Sc1ccccc1,10,·,48*,1
CC(C)CNc1nnnc2c1sc1nc(N3CCOCC3)c3c(c12)CC(C)(C)SC3,21,3,0,10
COc1ccc([C@@H]2CC=C(C(=O)O)[C@H](c3cccc(Cl)c3)N2S(=O)(=O)c2ccccc2C)cc1,4,74*,-1,31
CCC1=NN2C(=N)/C(=C/c3ccc(OS(=O)(=O)c4ccccc4)c(OC)c3)C(=O)N=C2S1,82*,26,-7,10
N#CC(=C=[N-])C1=C(C#N)C(c2ccccc2F)C([n+]2ccccc2)C(O)(C2CC2)N1 (centres undefined),8,3,-3,52*
O=C(NCc1ccc2c(c1)OCO2)c1cc2ncc(Br)cn2n1,18,4,-2,67*
COc1ccccc1/C=N/NC(=O)C1=NNC(c2ccccc2)(c2ccccc2)C1,·,·,·,54*
CCc1ccc(N2Cc3ccccc3C2)cc1,13,13,-6,17
CC(=O)Nc1ccc(OC(=O)Cc2ccc(Cl)cc2)cc1,8,-5,5,-3
COc1cccc(CN2C(=O)C(C)Oc3ccccc32)c1 (centres undefined),-1,-7,2,1
CC(C)(C)c1cc(-c2csc(Nc3ccccc3)[n+]2Cc2ccc(C(=O)O)cc2)cc(C(C)(C)C)c1O,66*,·,-2,8
O=C(CN1C(=O)/C(=C/c2ccccc2)SC1=S)Nc1ncc(Cc2ccccc2)s1,25,10,-14,54*
CC(=O)Nc1ccc2c(c1)CCc1ccccc1-2,-6,-1,17,-22
O=C(Nc1ccc(Nc2ccncc2)cc1)c1ccc(Nc2ccnc3ccc([N+](=O)[O-])cc23)cc1[N+](=O)[O-],13,6,-14,62*
CCN(CC)C(=O)CSC1=N/C(=C/c2ccco2)C(=O)N1c1ccc(OC)c(Cl)c1,20,18,13,51*
CCCCCCCCN1CCS(=O)(=O)N(Cc2ccc(F)cc2)C(C(=O)OC)C1 (centres undefined),·,2,·,·
COc1ccccc1Nc1ccc2c(O)cc(S(=O)(=O)O)cc2c1,21,74*,10,·
Cc1cc(C)c2c(CN3CCN(c4ccccc4F)CC3)cc(=O)oc2c1,-5,4,-5,·
CC(C)C(=O)N(c1ccc2oc(=O)sc2c1)S(=O)(=O)c1cccs1,-1,9,30*,0
O=S(=O)(O)c1cc(O)c2cc(Nc3ccccc3)ccc2c1,15,43*,-9,·
O=C(C(=O)N1CCC(Cc2ccccc2)CC1)c1ccccc1,·,0,-11,·
O=S(=O)(NCCS(=O)(=O)N1CCN(c2ccc(F)cc2)CC1)c1ccccc1,-4,0,8,·
COC(=O)[C@]12CCCCC=C1N(CCc1ccc(OC)c(OC)c1)C(=O)[C@H](CC(=O)NCCC(C)C)C2,·,-2,7,·
SMILES,NadD block,rCAG binder,ABHD5-PLIN5 inh,core dimer inh
CCOC(=O)c1oc2ccc(S(=O)(=O)n3nc(-c4ccc(OC)cc4)cc3N)cc2c1C,20,10,2,47*
O=C1OC(c2ccc(Cl)cc2)/C(=C(/O)c2ccccc2)C1=O (centres undefined),5,5,23*,14
N#CC1=C(N)NC(SCC(=O)c2ccc(Br)cc2)=C(C#N)C12CCCCC2,5,10,2,5
CCN(CC)C(=O)CSc1nnc(-c2cccs2)o1,·,-1,·,·
Cc1cccc[n+]1C1C(c2ccccc2)C(C#N)=C(C(=C=[N-])C#N)NC1(O)C1CC1 (centres undefined),34*,·,0,32
O=C(NN1C(=O)C2CC=C(Cl)CC2C1=O)c1ccncc1 (centres undefined),7,4,2,48*
COc1ccc(Nc2nnc(SC(C(=O)Nc3cc(C)ccc3C)c3ccccc3)s2)cc1 (centres undefined),23,5,-1,33
Cc1cccc(C)c1NC(=O)C1(C)CN(S(C)(=O)=O)CC(=O)N1CCOc1ccccc1 (centres undefined),·,2,-8,·
CC(=O)Nc1ccc(Br)c2ccccc12,6,1,2,2
C=CCSc1nnc2c(n1)OC(c1c(C)[nH]n(-c3ccccc3)c1=O)Nc1ccccc1-2 (centres undefined),14,41*,-6,2
COc1ccc(-c2nn(-c3ccccc3)cc2/C=C(/C#N)C(N)=O)cc1[N+](=O)[O-],1,6,-1,47*
CC(C)(C)OC(=O)N1CCC2CCN(S(=O)(=O)c3ccccc3)CC21 (centres undefined),·,-1,·,·
Cc1ccccc1OCC(=O)N/N=C/c1ccncc1,-4,-1,23*,3
COc1ccc(NC(=O)CN2C(=O)NC(C)(Cc3ccc(OC)c(OC)c3)C2=O)cc1 (centres undefined),4,2,-1,·
CC(C)=CCC/C(C)=C/CN1C(=O)N(c2ccc(F)cc2)[C@H]2C[C@@H](c3ccccc3)[C@@H](C)[C@@H](C(=O)N3CCOCC3)C[C@H]21,·,5,·,·
CC1=C(C)/C(=N\OS(=O)(=O)c2ccccc2)C=CC1=O,-7,·,62*,-11
Cc1cc(-c2nn(-c3ccccc3)cc2/C=C2\SC(N)=NC2=O)ccc1OC(C)C,35*,7,2,-8
Cc1nc2sc3c(c2c(=O)[nH]1)CCC3,-2,-1,-2,-3
COCCCn1c(=N)c(C(=O)NCc2ccc3c(c2)OCO3)cc2c(=O)n3ccccc3nc21,8,5,2,6
CCCC(=O)N1CCC1(C)C(=O)Nc1scc(C)c1C#N (centres undefined),-15,·,-12,·
Cc1cc2c(cc1C)-n1nnnc1C(N(C)Cc1ccccc1)C(=O)N2 (centres undefined),·,3,-3,·
Cc1cc(C)nc(NS(=O)(=O)c2ccc(NC(=O)c3nn(-c4ccccc4)ccc3=O)cc2)n1,2,-1,6,0
CCOc1ccc(C(=O)/C=C/Nc2ccc(S(=O)(=O)Nc3cc(C)nc(C)n3)cc2)cc1,·,18,·,8
COC(=O)c1ccc2nc(-c3ccc(C)cc3)c(Cc3ccc(C)cc3)n2c1,7,11,-5,·
COCc1cc(N2CCNC[C@H]2C)ccc1N1CCN(Cc2ccccc2)[C@H](C)C1,·,6,·,·
SMILES,NadD block,rCAG binder,ABHD5-PLIN5 inh,core dimer inh
O=C(Nc1cccc(C(F)(F)F)c1)c1ccc2nc(-c3ccco3)c(-c3ccco3)nc2c1,65*,15,38*,74*
Cn1cnnc1SC/C(O)=C(\C#N)c1nc2ccccc2[nH]1,-4,5,6,1
COc1cc(C2C(C#N)=C(N)Oc3c2ccc2ccccc32)ccc1OCC(=O)Nc1ccccc1C (centres undefined),20,36*,6,7
Cc1cn([C@H]2C[C@H](O)[C@@H](CNC/C=C/c3ccccc3[N+](=O)[O-])O2)c(=O)[nH]c1=O,7,5,-1,·
CC(=O)Nc1ccc(Nc2nc3ccccc3nc2NS(=O)(=O)c2ccccc2)cc1,-4,34,-7,4
COCCn1c(C)cc(C(=O)COC(=O)c2cc3c(s2)CCC3)c1C,16,3,9,79*
COC(=O)c1cc(-c2ccc3ccccc3c2)c(=O)n2c1CCC2,·,2,·,·

# Assay outcomes from PubChem BioAssay.
